Tests used:
A549 = experiment: Cytotoxicity against human A549 cells assessed as reduction in cell viability after 72 hrs by MTT assay; type: functional, cell-based; conditions: A549, 72 h
[1] = Cytotoxicity against human PC3 cells assessed as reduction in cell viability after 72 hrs by MTT assay; type: functional, cell-based; conditions: PC-3, 72 h
Summary of the method: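 Cells grown in MEM with 10% FBS. About 4×10³ cells per well, seeded and held 24 h at 37 °C in 5% CO₂. Compounds added at the indicated final concentrations for 72 h. MTT then given for 4 h at 37 °C and formazan dissolved in DMSO. Absorbance read at 492 nm with 630 nm as reference.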

MCF7 = experiment: Cytotoxicity against human MCF7 cells assessed as reduction in cell viability after 72 hrs by MTT assay; type: functional, cell-based; conditions: MCF7, 72 h
[2] = target: Serine/threonine-protein kinase mTOR (Homo sapiens, UniProt P42345); experiment: Inhibition of mTOR (unknown origin) using ULight-4E-BP1 peptide substrate incubated for 1 hr by TR-FRET assay
[3] = target: Phosphatidylinositol 4,5-bisphosphate 3-kinase catalytic subunit alpha isoform (Homo sapiens, UniProt P42336); experiment: Inhibition of PI3Kalpha (unknown origin) using phosphatidylinositol as substrate incubated for 60 mins by Kinase-Glo luminescent kinase assay
Sequence of Phosphatidylinositol 4,5-bisphosphate 3-kinase catalytic subunit alpha isoform (P42336 whole entry, canonical isoform): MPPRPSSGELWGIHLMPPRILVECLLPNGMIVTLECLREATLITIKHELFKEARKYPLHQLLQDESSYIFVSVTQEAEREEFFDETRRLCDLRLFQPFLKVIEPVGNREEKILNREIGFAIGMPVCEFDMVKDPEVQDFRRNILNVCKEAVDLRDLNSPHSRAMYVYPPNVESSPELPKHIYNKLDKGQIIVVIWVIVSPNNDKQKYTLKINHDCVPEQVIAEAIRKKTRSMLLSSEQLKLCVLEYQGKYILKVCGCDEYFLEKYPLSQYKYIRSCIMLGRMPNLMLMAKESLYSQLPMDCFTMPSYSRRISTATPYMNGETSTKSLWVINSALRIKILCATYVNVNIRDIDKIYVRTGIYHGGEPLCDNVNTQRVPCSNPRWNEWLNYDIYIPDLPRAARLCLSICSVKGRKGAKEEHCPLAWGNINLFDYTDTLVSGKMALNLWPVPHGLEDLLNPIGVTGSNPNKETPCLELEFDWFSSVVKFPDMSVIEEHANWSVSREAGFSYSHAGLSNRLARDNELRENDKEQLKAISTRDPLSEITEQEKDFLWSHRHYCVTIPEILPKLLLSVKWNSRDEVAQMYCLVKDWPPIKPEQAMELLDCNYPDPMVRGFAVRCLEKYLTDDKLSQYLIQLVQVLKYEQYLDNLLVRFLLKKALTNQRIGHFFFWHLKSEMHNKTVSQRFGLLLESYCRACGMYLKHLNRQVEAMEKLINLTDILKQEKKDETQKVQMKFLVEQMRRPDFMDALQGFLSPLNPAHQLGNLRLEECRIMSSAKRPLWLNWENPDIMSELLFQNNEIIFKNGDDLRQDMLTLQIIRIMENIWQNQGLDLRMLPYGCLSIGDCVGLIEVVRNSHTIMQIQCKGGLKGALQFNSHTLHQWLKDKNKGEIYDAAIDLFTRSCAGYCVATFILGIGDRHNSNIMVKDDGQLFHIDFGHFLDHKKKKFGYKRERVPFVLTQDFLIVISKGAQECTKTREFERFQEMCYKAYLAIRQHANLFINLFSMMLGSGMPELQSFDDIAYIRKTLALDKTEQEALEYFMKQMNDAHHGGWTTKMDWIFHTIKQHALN

[4] = target: Hepatocyte growth factor receptor (Homo sapiens, UniProt P08581)
Sequence of Hepatocyte growth factor receptor (P08581 whole entry): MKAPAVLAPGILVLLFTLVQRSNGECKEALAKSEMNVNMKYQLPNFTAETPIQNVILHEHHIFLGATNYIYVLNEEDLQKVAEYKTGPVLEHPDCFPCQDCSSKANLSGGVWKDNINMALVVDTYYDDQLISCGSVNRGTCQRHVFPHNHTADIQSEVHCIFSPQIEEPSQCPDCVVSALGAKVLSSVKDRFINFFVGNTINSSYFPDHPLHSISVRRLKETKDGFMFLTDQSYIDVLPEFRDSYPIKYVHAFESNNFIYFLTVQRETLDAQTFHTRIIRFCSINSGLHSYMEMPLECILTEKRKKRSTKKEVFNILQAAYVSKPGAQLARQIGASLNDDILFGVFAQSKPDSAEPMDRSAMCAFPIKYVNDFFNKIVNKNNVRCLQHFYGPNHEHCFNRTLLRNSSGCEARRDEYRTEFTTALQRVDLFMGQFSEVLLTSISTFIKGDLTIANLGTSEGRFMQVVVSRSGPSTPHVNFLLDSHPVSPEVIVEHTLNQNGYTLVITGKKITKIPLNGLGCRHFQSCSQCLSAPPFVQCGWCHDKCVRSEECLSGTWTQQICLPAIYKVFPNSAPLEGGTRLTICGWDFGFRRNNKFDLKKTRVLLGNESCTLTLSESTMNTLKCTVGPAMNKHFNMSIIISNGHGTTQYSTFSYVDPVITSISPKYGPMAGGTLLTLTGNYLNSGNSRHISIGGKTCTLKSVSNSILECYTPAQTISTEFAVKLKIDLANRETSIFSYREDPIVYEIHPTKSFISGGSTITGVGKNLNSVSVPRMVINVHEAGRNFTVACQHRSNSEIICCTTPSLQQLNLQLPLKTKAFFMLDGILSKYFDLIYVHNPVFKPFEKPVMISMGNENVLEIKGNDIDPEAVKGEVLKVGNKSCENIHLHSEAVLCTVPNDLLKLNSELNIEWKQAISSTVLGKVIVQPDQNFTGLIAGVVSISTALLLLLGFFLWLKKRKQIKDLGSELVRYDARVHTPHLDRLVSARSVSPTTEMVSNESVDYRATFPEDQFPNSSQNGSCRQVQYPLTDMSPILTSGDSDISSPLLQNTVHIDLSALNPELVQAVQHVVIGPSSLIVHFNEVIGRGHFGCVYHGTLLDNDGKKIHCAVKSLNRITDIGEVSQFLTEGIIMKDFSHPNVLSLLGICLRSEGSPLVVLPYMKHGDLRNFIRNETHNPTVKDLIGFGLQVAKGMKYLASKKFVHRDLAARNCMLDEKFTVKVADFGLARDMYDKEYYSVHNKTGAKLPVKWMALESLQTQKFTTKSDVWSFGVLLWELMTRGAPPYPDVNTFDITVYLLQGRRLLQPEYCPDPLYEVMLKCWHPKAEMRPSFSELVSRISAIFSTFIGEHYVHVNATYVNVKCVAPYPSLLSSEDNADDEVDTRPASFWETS

| SMILES | IC50 (A549) [µM] | IC50 [1] [µM] | IC50 (MCF7) [µM] | IC50 [2] [µM] | IC50 [3] [µM] | IC50 [4] [µM] |
| --- | --- | --- | --- | --- | --- | --- |
| O=C(Nc1ccc(-c2nc3c(c(N4CCOCC4)n2)CSCC3)cc1)NS(=O)(=O)c1ccc(Cl)cc1 | > 50 | > 50 | > 50 |  |  |  |
| CS(=O)(=O)N1CCN(Cc2cc3nc(-c4cccc5[nH]ncc45)nc(N4CCOCC4)c3s2)CC1 [PICTILISIB] | 1.2 | 0.8 |  |  |  |  |
| O=C(Nc1ccc(-c2nc3c(c(N4CCOCC4)n2)CSCC3)cn1)NS(=O)(=O)c1cccs1 | 46.9 | > 50 | > 50 |  |  |  |
| Cc1ccc(S(=O)(=O)NC(=O)Nc2ccc(-c3nc4c(c(N5CCOCC5)n3)CS(=O)(=O)CC4)cn2)cc1 | 42.5 | > 50 | > 50 |  |  |  |
| O=C(Nc1ccc(-c2nc3c(c(N4CCOCC4)n2)CSCC3)cc1)NS(=O)(=O)c1ccc(F)cc1 | > 50 | > 50 | > 50 |  |  |  |
| O=C(Nc1ccc(-c2nc3c(c(N4CCOCC4)n2)CS(=O)(=O)CC3)cc1)NS(=O)(=O)c1ccc(F)cc1 | > 50 | > 50 | > 50 |  |  |  |
| O=C(Nc1ccc(-c2nc3c(c(N4CCOCC4)n2)CSCC3)cn1)NS(=O)(=O)c1ccc(Cl)cc1 | > 50 | > 50 | > 50 |  |  |  |
| O=C(Nc1ccc(-c2nc3c(c(N4CCOCC4)n2)CS(=O)(=O)CC3)cn1)NS(=O)(=O)c1ccc(F)cc1F | 22.7 | > 50 | 19.7 |  |  |  |
| O=C(Nc1ccc(F)c(Cl)c1)Nc1ccc(-c2nc3c(c(N4CCOCC4)n2)CS(=O)(=O)CC3)cn1 | 0.52 | 1.41 | 4.82 | 0.94 | 6.72 | > 10 |
| O=C(Nc1ccccc1)Nc1ccc(-c2nc3c(c(N4CCOCC4)n2)CSCC3)cn1 | 1.27 | > 50 | 46.6 |  |  |  |
| O=C(Nc1ccc(Br)cc1)N1CCN(c2nc3c(c(N4CCOCC4)n2)CS(=O)(=O)CC3)CC1 | 19 | > 50 | 45.6 |  |  |  |
| O=C(Nc1ccc(Cl)c(C(F)(F)F)c1)Nc1ccc(-c2nc3c(c(N4CCOCC4)n2)CS(=O)(=O)CC3)cn1 | > 50 | 32.2 | 4.67 |  |  |  |
| O=C(Nc1ccc(Br)cc1)N1CCN(c2nc3c(c(N4CCOCC4)n2)CSCC3)CC1 | 39.9 | > 50 | 4.68 |  |  |  |
| O=C(Nc1ccccc1)N1CCN(c2nc3c(c(N4CCOCC4)n2)CSCC3)CC1 | > 50 | > 50 | > 50 |  |  |  |
| CNC(=O)c1cc(Oc2ccc(NC(=O)Nc3ccc(Cl)c(C(F)(F)F)c3)cc2)ccn1 [SORAFENIB] |  | 8.08 |  |  |  |  |
| O=C(Nc1ccccc1)N1CCN(c2nc3c(c(N4CCOCC4)n2)CS(=O)(=O)CC3)CC1 | > 50 | > 50 | > 50 |  |  |  |
| O=C(Nc1ccc(-c2nc3c(c(N4CCOCC4)n2)CSCC3)cn1)NS(=O)(=O)c1ccc(F)cc1 | 36.2 | > 50 | > 50 |  |  |  |
| O=C(Nc1ccc(Cl)c(C(F)(F)F)c1)N1CCN(c2nc3c(c(N4CCOCC4)n2)CS(=O)(=O)CC3)CC1 | 6.13 | 28.7 | 5.94 | 9.43 | 4.23 | > 10 |
| O=C(Nc1ccc(-c2nc3c(c(N4CCOCC4)n2)CS(=O)(=O)CC3)cc1)NS(=O)(=O)c1ccc(Cl)cc1 | > 50 | > 50 | > 50 |  |  |  |
| O=C(Nc1ccc(F)c(Cl)c1)Nc1ccc(-c2nc3c(c(N4CCOCC4)n2)CSCC3)cn1 | 6.07 | 20.5 | 11.5 | 0.86 | 0.69 | > 10 |
| O=C(Nc1ccc(Cl)c(C(F)(F)F)c1)N1CCN(c2nc3c(c(N4CCOCC4)n2)CSCC3)CC1 | 3.83 | 26.7 | 5.8 | 6.26 | > 10 | > 10 |
| O=C(Nc1ccc(-c2nc3c(c(N4CCOCC4)n2)CS(=O)(=O)CC3)cn1)NS(=O)(=O)c1ccc(Cl)cc1 | > 50 | > 50 | > 50 |  |  |  |

Reference: ChEMBL document CHEMBL3792291, “Design, synthesis, biological evaluation and docking studies of novel 2-substituted-4-morpholino-7,8-dihydro-5H-thiopyrano[4,3-d]pyrimidine derivatives as dual PI3Kα/mTOR inhibitors” (Eur J Med Chem, 2016)
